Measurements reported in PubChem BioAssay.
The source made the active and inactive calls.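 The calls were made as follows, unless noted: active = Her2 level under about 52% in both replicate screens, with viability over 70% of control (limit read from the data); inconclusive = Her2 under the limit in one screen only, or viability under 70%; inactive = Her2 level above the set limit.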

Experiments:
[1] = Her2 expression decrease, cell viability multiplex – SKBR3 breast tumor cells, AlphaScreen, ATP viability, primary screen (AID 461); settings: SKBR3 Her2 protein level, 18-24 h, measured here: SKBR3 viability, ATP luminescence, at 10 µM;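 as to Her2 level: lower value means less Her2 protein in the cells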;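 as to viability: percent of carrier control wells set as 100% viability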
[2] = biological target: Receptor tyrosine-protein kinase erbB-2 (Homo sapiens) (UniProt P04626); assay: as above; settings: 18-24 h, at 10 µM, stronger effect = lower value
[3] = reduced viability of SK-BR-3 breast cancer cells – cell-based, 24 h, human, pilot screen (AID 572;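 active = viability at or below 10% of carrier control in both of two separate runs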;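 also: compound exposure lasted between 18 and 24 h rather than exactly 24 h; 100% = carrier-treated control wells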); settings: SK-BR-3 viability, CellTiter-Glo luminescence, at 10 µM, stronger effect = lower value
[4] = HUVEC growth inhibition – cell-based, human, primary screen (AID 575;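 active = viability at or below 30% in both replicate assays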;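 also: 100% = median of untreated cell wells with 0.1% DMSO on each plate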); settings: HUVEC proliferation, CellTiter-Glo luminescence, 72 h; at 10 µM; stronger effect = lower value
Procedure, shortened: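 Material: primary human umbilical vein endothelial cells / Schedule: 72 h exposure, 37 °C, 5% CO2, 30 min RT equilibration / Signal: ATP-based CellTiter-Glo luminescent read / Read-out basis: percent of median DMSO-control luminescence / Control set: 32 DMSO-only cell-control wells (high), 32 MePR drug-control wells (low) per plate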

[5] = H69AR cell proliferation blockers – human, duplicate replicates, primary screen (AID 580;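 active = viability at or under a set limit in both replicates, limit being median viability minus 3 SD, cut at about 48% in these data, passing the limit was not always enough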;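 also: 100% = mean luminescence of untreated wells and 0% = no signal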); settings: H69AR lung tumor cells viability, ATP luminescence, 72 h; at 10 µM; stronger effect = lower value
[6] = MRP1 drug-resistance reversers in H69AR cells – cell-based, doxorubicin co-treatment, pilot screen (AID 601;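 active = viability loss from added drug above about 55%, and viability with drug at most 40%, in both replicates, limit read from the data, passing the limit was not always enough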); settings: CellTiter-Glo, 72 h, at 10 µM; for differential viability (reversal): stronger effect = higher value
[7] = yeast transport mutant growth inhibition pilot in 384-well plates, post-Golgi transport modulator project (AID 636; in the data active = inhibition above about 31%); settings: absorbance 615 nm, about 18 h, stronger effect = higher value
[8] = growth suppression of yeast trafficking mutant, preliminary HTS, modulators of trafficking downstream of Golgi apparatus project, 1536-format plate, OD 615 nm (AID 637; in the data active = inhibition above about 30%); settings: yeast transport mutant growth, absorbance 615 nm, 18 h; stronger effect = higher value
[9] = H69AR cells + 2 uM doxorubicin, measured here: viability with 2 uM doxorubicin, stronger effect = lower value
[10] = H69AR cells, compound alone cytotoxicity

Receptor tyrosine-protein kinase erbB-2 (Homo sapiens), sequence (P04626 whole entry, looked up): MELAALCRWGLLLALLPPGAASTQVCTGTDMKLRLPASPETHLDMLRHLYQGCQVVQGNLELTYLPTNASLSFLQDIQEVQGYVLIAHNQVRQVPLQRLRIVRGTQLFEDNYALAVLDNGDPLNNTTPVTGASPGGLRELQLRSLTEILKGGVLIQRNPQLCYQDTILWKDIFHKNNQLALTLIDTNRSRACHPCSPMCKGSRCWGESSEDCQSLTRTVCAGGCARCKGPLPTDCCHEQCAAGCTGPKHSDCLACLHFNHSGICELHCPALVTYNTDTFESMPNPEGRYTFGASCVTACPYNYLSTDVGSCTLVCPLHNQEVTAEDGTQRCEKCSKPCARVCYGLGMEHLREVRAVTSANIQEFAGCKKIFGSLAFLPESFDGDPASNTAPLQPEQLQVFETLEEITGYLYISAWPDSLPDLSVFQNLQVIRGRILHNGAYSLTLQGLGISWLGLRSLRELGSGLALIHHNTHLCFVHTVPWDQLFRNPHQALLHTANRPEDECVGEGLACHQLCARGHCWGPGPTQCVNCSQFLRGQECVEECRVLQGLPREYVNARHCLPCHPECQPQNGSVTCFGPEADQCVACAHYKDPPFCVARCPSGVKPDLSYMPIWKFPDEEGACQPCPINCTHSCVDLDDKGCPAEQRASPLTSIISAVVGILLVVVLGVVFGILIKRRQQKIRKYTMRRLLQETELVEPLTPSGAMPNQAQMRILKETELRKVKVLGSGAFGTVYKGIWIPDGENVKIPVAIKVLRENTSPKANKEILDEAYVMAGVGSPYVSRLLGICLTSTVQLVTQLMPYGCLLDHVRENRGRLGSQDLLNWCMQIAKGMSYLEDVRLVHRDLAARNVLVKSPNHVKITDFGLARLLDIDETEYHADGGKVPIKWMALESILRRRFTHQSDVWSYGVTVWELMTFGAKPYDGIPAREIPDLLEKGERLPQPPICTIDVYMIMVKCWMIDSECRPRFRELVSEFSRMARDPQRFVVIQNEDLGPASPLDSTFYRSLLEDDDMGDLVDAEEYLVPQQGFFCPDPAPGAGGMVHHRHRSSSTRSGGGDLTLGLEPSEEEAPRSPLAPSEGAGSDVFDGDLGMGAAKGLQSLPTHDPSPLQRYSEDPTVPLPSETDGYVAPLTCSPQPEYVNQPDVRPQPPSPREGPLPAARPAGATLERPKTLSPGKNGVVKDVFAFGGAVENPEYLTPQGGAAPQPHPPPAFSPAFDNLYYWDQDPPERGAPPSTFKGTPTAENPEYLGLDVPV

SMILES | viability [1] | Her2 level [2] | viability [3] | viability [4] | viability [5] | differential viability (reversal) ([6]; H69AR cells + 2 uM doxorubicin) | viability [6, 9] | viability [6, 10] | inhibition [7] | inhibition [8]
c1ccc(-c2ccccc2OCCn2cncn2)cc1 | 93% | 79% (inactive) | 93% (inactive) | 104% (inactive) | 99.8% (inactive) | 15.9% (inactive) | 83.9% | 99.8% | -5.41% (inactive) | 0.98% (inactive)
Nc1cc(CN2C(=O)c3ccccc3C2=O)cc(Cl)c1O | 102% | 91.5% (inactive) | 102% (inactive) | 75.1% (inactive) | 108% (inactive) | 29% (inactive) | 79.2% | 108% | -5.41% (inactive) | -1.64% (inactive)
CCOC(=O)N1CCN(CC(=O)c2c(C)[nH]c3ccccc23)CC1 | 94% | 98% (inactive) | 94% (inactive) | 79.9% (inactive) | 75.2% (inactive) | -7.93% (inactive) | 83.1% | 75.2% | -5.41% (inactive) | -3.93% (inactive)
COc1ccc(NC(=O)CCS(=O)(=O)c2ccc(OC)cc2)cc1 | 96% | 104% (inactive) | 96% (inactive) | 94.8% (inactive) | 83.4% (inactive) | -9.78% (inactive) | 93.2% | 83.4% | -0.4% (inactive) | -7.26% (inactive)
c1ccc(CNc2ccc3c(c2)ncn3C2CCCCC2)nc1 | 97% | 107% (inactive) | 97% (inactive) | 96% (inactive) | 96.8% (inactive) | 2.95% (inactive) | 93.8% | 96.8% | -1.05% (inactive) | -2.73% (inactive)
O=C1C2CC=CCC2C(=O)N1c1ccc(Cc2ccncc2)cc1 (stereo not given) | 88% | 96.5% (inactive) | 88% (inactive) | 83.8% (inactive) | 100% (inactive) | 2.21% (inactive) | 97.8% | 100% | 0.78% (inactive) | -5.74% (inactive)
COc1ccc(N2CCN(Cc3nc4ccccc4c(=O)[nH]3)CC2)cc1 | 104% | 98% (inactive) | 104% (inactive) | 92.1% (inactive) | 94.3% (inactive) | -2.54% (inactive) | 96.8% | 94.3% | -3.33% (inactive) | -5.57% (inactive)
Cc1cccc2cc(CN(CCCO)C(=O)Nc3ccc(Cl)cc3)c(=O)[nH]c12 | 74% | 69.5% (inactive) | 74% (inactive) | 67.9% (inactive) | 77.1% (inactive) | 5.85% (inactive) | 71.2% | 77.1% | -5.32% (inactive) | -1.43% (inactive)
COC(=O)C(C)Sc1nc2c(c(=O)n(C)c(=O)n2C)n1Cc1cccc(C)c1 (stereo not given) | 97.5% | 86.5% (inactive) | 97.5% (inactive) | 79.7% (inactive) | 91.5% (inactive) | 8.71% (inactive) | 82.8% | 91.5% | -0.26% (inactive) | -0.32% (inactive)
CC(C)(C)OC(=O)N1CCC(C(=O)N2CCCCCC2)CC1 | 94% | 87.5% (inactive) | 94% (inactive) | 102% (inactive) | 107% (inactive) | 21.3% (inactive) | 86.2% | 107% | -1.71% (inactive) | -6.36% (inactive)
COc1ccc(-c2nc(C#N)c(N3CCN(c4ccccc4)CC3)o2)cc1 | 94.5% | 98.5% (inactive) | 94.5% (inactive) | 94.7% (inactive) | 105% (inactive) | 11.7% (inactive) | 93.8% | 105% | -2.05% (inactive) | 3.33% (inactive)
c1ccc2c(Cn3ccnc3)c[nH]c2c1 | 109% | 114% (inactive) | 109% (inactive) | 85.3% (inactive) | 86% (inactive) | -5.34% (inactive) | 91.4% | 86% | -5.19% (inactive) | -2.62% (inactive)
O=C(CN(C(=O)CCC(=O)Nc1nccs1)c1ccccc1F)NCC1CCCO1 (stereo not given) | 110% | 104% (inactive) | 110% (inactive) | 105% (inactive) | 100% (inactive) | 9.81% (inactive) | 90.4% | 100% | -3.33% (inactive) | 13.1% (inactive)
O=C(c1ccccc1-c1ccccc1)N1CCN(c2ccccn2)CC1 | 69.5% | 93% (inactive) | 69.5% (inactive) | 58.8% (inactive) | 16% (active) | -57.7% (inactive) | 73.7% | 16% | -6.76% (inactive) | -4.75% (inactive)
CCn1nnc(NC(=O)c2cc3ccccc3o2)n1 | 103% | 103% (inactive) | 103% (inactive) | 97.2% (inactive) | 101% (inactive) | 11.5% (inactive) | 90% | 101% | -4.19% (inactive) | -9% (inactive)
O=C(CN1C(=O)c2cccc3cccc1c23)N1CCN(c2ccccc2)CC1 | 100% | 103% (inactive) | 100% (inactive) | 111% (inactive) | 113% (inactive) | 23.3% (inactive) | 89.5% | 113% | 1.49% (inactive) | -1.5% (inactive)
CCOC(=O)Cc1nnc2c(Nc3ccc(C)cc3)nc3nonc3n12 | 97% | 76% (inactive) | 97% (inactive) | 74.9% (inactive) | 94% (inactive) | -1.2% (inactive) | 95.2% | 94% | -4% (inactive) | 7.7% (inactive)
Cc1cc(C)c(C)c(S(=O)(=O)Nc2ccc(O)cc2)c1C | 100% | 87.5% (inactive) | 100% (inactive) | 96.6% (inactive) | 96.8% (inactive) | 14.1% (inactive) | 82.7% | 96.8% | -4.4% (inactive) | -1.61% (inactive)
O=C(O)COc1ccc(Oc2ccccc2)cc1 | 102% | 106% (inactive) | 102% (inactive) | 96.1% (inactive) | 109% (inactive) | 13.3% (inactive) | 96% | 109% | 0.26% (inactive) | -3.55% (inactive)
